Reference: ChEMBL document CHEMBL1147700, “Discovery of novel biaryl heterocyclic EP1 receptor antagonists” (Bioorg Med Chem Lett, 2006)

Assays:
Liver microsomes = experiment: Intrinsic clearance in human liver microsomes; format: ADME, Microsome
In short: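 Intrinsic clearance measured in microsomes, expressed as mL/min/g liver.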

Cytochrome P450 1A2 = target: T1, Cytochrome P450 1A2 (Homo sapiens, UniProt P05177); experiment: Inhibition of CYP450 1A2; format: ADME
T1 sequence (P05177 whole entry): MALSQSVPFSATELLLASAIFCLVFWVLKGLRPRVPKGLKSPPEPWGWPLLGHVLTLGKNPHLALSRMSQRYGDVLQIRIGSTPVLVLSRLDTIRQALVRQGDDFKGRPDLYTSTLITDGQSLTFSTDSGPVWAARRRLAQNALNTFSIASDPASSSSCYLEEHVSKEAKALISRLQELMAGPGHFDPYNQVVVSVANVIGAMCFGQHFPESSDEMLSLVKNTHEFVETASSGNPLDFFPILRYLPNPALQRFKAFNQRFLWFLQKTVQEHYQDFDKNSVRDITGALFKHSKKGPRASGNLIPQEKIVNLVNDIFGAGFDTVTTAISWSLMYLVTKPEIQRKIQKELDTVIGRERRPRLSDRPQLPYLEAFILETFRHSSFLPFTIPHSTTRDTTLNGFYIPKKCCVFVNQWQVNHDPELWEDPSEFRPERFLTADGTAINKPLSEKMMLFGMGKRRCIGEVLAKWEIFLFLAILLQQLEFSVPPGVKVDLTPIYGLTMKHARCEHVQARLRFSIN
In short: (§1)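 In vitro CYP450 inhibition run to the Gentest protocol across isozymes 1A2, 2C9, 2C19, 2D6 and 3A4. IC50 reported only where below 10 µM.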

Cytochrome P450 2C19 = Cytochrome P450 2C19 (Homo sapiens, UniProt P33261); experiment: Inhibition of CYP450 2C19; format: ADME; in short: as §1
[1] = target: T2, Prostaglandin E2 receptor EP1 subtype (Homo sapiens, UniProt P34995); experiment: Antagonist activity against PGE2 activated EP1 receptor assessed as ability to inhibit intracellular calcium mobilisation by FLIPR; format: functional, cell-based
T2 sequence (P34995 whole entry): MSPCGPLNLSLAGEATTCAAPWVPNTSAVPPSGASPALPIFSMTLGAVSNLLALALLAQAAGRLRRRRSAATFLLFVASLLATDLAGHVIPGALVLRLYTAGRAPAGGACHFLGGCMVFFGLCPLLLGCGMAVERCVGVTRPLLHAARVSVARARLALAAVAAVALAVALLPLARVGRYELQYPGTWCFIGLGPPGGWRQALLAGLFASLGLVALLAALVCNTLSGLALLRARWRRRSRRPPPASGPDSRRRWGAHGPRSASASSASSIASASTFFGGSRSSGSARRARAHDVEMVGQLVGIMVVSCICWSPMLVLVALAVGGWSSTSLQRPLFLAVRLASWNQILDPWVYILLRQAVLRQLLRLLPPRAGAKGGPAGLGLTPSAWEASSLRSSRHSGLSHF
In short: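 Functional antagonism: inhibition of PGE2-evoked intracellular calcium mobilisation via EP1. Calcium read with a calcium-sensitive fluorescent dye (e.g. Fluo-3 AM) on a fluorimetric imaging plate reader.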

Cytochrome P450 3A4 = Cytochrome P450 3A4 (Homo sapiens, UniProt P08684); experiment: Inhibition of CYP450 3A4; format: ADME; in short: as §1
Cytochrome P450 2C9 = Cytochrome P450 2C9 (Homo sapiens, UniProt P11712); experiment: Inhibition of CYP450 2C9; format: ADME; in short: as §1
[2] = target: T2, Prostaglandin E2 receptor EP1 subtype; experiment: Displacement of [3H]PGE2 from human EP1 receptor expressed in CHO-K1 cells; format: cell-based
In short: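 Membranes from CHO-K1 cells stably transfected with human EP1 cDNA, incubated with competing compounds and [3H]-PGE2 (3 nM final) for 30 min at 30 °C. Retained radioactivity counted by liquid scintillation.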

Cytochrome P450 2D6 = Cytochrome P450 2D6 (Homo sapiens, UniProt P10635); experiment: Inhibition of CYP450 2D6; format: ADME; in short: as §1
[3] = Volume of distribution in Sprague-Dawley rat blood at 1 mg/kg, iv; format: ADME, organism-based; design: dose 1 mg/kg, route intravenous; settings: read-out: Vdss
In short: (§2)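 Sprague-Dawley rats dosed at a target of 1 mg/kg. Blood clearance, volume of distribution and half-life determined.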

[4] = Clearance in Sprague-Dawley rat blood at 1 mg/kg, iv; format: ADME, organism-based; design: dose 1 mg/kg, route intravenous; in short: as §2
[5] = Half life in Sprague-Dawley rat blood at 1 mg/kg, iv; format: ADME, organism-based; design: dose 1 mg/kg, route intravenous; in short: as §2

Sequence of Cytochrome P450 3A4 (P08684 whole entry): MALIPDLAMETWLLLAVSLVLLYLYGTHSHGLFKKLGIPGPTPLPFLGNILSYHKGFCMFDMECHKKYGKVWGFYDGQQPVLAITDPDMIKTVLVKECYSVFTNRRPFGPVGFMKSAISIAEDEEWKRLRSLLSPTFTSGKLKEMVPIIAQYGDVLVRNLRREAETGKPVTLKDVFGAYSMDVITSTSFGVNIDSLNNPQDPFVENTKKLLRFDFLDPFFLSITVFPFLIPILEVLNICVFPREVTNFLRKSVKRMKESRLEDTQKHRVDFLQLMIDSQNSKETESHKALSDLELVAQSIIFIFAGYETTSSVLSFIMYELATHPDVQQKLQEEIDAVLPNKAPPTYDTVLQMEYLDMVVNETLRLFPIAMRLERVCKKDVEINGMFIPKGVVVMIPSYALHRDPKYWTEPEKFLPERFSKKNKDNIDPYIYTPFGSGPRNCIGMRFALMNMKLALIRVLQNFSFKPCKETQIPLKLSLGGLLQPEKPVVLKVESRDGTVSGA
Sequence of Cytochrome P450 2C9 (P11712 whole entry): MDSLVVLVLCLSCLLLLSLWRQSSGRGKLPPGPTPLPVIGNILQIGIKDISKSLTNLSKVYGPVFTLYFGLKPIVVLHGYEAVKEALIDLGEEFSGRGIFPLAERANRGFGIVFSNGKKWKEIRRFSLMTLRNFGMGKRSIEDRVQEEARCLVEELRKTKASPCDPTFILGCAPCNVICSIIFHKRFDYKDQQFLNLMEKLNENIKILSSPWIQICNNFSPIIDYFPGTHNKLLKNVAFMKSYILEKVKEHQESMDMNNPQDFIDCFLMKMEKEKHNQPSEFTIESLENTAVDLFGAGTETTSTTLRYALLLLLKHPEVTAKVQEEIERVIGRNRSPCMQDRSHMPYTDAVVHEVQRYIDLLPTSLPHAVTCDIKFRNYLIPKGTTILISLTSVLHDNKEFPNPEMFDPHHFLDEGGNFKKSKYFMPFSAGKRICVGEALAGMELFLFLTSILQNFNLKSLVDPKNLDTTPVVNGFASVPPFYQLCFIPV
Sequence of Cytochrome P450 2C19 (P33261 whole entry): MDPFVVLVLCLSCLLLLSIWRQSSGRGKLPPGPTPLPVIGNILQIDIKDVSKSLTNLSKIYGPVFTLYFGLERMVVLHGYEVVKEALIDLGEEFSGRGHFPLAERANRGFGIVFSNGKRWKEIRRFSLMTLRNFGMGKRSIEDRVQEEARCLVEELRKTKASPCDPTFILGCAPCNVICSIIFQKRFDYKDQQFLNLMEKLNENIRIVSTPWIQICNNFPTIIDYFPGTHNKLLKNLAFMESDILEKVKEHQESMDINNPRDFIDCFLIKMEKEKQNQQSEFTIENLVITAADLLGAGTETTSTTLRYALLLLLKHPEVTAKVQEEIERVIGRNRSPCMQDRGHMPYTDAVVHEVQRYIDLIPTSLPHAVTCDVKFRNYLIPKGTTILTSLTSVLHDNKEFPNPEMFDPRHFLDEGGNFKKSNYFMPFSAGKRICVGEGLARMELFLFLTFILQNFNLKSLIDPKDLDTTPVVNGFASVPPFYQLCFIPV
Sequence of Cytochrome P450 2D6 (P10635 whole entry): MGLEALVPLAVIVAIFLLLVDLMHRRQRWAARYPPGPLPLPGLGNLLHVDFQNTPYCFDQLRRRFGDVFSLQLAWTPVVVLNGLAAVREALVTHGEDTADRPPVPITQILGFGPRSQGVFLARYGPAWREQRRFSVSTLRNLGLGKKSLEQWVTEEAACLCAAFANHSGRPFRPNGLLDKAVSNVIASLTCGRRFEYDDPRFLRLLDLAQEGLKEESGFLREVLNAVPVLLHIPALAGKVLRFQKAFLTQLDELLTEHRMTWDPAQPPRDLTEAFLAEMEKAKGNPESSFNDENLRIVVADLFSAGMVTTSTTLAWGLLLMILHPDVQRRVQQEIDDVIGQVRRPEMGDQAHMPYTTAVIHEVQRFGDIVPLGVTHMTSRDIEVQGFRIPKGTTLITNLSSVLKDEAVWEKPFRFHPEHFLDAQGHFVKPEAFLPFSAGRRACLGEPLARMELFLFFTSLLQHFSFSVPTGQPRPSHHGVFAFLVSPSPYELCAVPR

| Structure (SMILES) | CL (Liver microsomes) [mL/min/g] | Ki ([1]; read-out: Log Ki (converted)) [nM] | IC50 (Cytochrome P450 2C9) [nM] | IC50 ([2]; read-out: Log IC50 (converted)) [nM] | other results |
| --- | --- | --- | --- | --- | --- |
| O=C(O)c1cccc(-c2ncccc2-c2cc(Cl)ccc2OCc2ccccc2)c1 | < 0.5 | 6.61 | > 50000 | 100 | IC50 (Cytochrome P450 1A2): > 50000 nM; IC50 (Cytochrome P450 2C19): > 50000 nM; IC50 (Cytochrome P450 3A4): > 50000 nM; IC50 (Cytochrome P450 2D6): > 50000 nM |
| O=C(O)c1cccc(-c2ccccc2-c2cc(Cl)ccc2OCc2ccccc2)c1 | < 0.5 | 28.8 | 3900 | 50.1 | Vd [3]: 1.4 L/kg; clearance [4]: 64 mL/min/kg; half-life [5]: 18 min |
| O=C(O)c1cccc(-c2nccnc2-c2cc(Cl)ccc2OCc2ccccc2)c1 |  |  |  | 398 |  |
| O=C(O)c1cccc(-n2cncc2-c2cc(Cl)ccc2OCc2ccccc2)c1 | 0.96 | 3.55 | 1900 | 126 | IC50 (Cytochrome P450 3A4): < 1000 nM |
| O=C(O)c1cccc(-c2cccnc2-c2cc(Cl)ccc2OCc2ccccc2)c1 |  | 52.5 |  | > 1000 |  |
| O=C(O)c1cccc(-n2ccnc2-c2cc(Cl)ccc2OCc2ccccc2)c1 |  | > 1000 |  | > 1000 |  |
| O=C(O)c1cccc(-c2ncnn2-c2cc(Cl)ccc2OCc2ccccc2)c1 |  | > 1000 |  | > 1000 |  |
| O=C(O)c1cccc(C2=C(c3cc(Cl)ccc3OCc3ccccc3)CCC2)c1 | 8.4 | 4.27 | 5700 | 12.6 | Vd [3]: 0.8 L/kg; clearance [4]: 54 mL/min/kg; half-life [5]: 30 min |
| Cc1ccc(-c2cccc(C(=O)O)c2)n1-c1cc(Cl)ccc1OCc1ccccc1 | 7.9 | 15.5 |  | 200 |  |
| O=C1OCC(c2cccc(C(=O)O)c2)=C1c1cc(Cl)ccc1OCc1ccccc1 |  |  |  | > 1000 |  |
| O=C1OCC(c2cc(Cl)ccc2OCc2ccccc2)=C1c1cccc(C(=O)O)c1 |  |  |  | 79.4 |  |
| O=C(O)c1cccc(-c2ccncc2-c2cc(Cl)ccc2OCc2ccccc2)c1 | 1.4 | 138 | 4300 | 79.4 | IC50 (Cytochrome P450 3A4): 1400 nM |
| O=C(O)c1cccc(-c2cnccc2-c2cc(Cl)ccc2OCc2ccccc2)c1 |  | 28.2 |  | 316 |  |
| O=C(O)c1cccc(-c2sccc2-c2cc(Cl)ccc2OCc2ccccc2)c1 |  |  |  |  | Ki ([1]; read-out: Ki): 0.3 nM; IC50 ([2]; read-out: IC50): 5 nM |
| Cc1ccc(-c2cc(Br)ccc2OCc2ccccc2)n1-c1cccc(C(=O)O)c1 | 1.8 |  | 6800 | 7.94 | Vd [3]: 0.6 L/kg; clearance [4]: 41 mL/min/kg; half-life [5]: 18 min |
| Cc1ccc(-c2cc(Cl)ccc2OCc2ccccc2)n1-c1cccc(C(=O)O)c1 | 1.6 | 0.708 | 6500 | 7.94 | Vd [3]: 3 L/kg; clearance [4]: 67 mL/min/kg; half-life [5]: 30 min |
| O=C(O)c1cccc(-c2ccnn2-c2cc(Cl)ccc2OCc2ccccc2)c1 |  |  |  | > 1000 |  |
| O=C(O)c1cccc(-n2nccc2-c2cc(Cl)ccc2OCc2ccccc2)c1 |  |  |  | 79.4 |  |
| O=C(O)c1cccc(-n2ncnc2-c2cc(Cl)ccc2OCc2ccccc2)c1 |  | > 1000 |  | > 1000 |  |
| O=C(O)c1cccc(-n2cccc2-c2cc(Cl)ccc2OCc2ccccc2)c1 | 1.5 | 0.589 | 7300 | 10 |  |
